Measured values taken from the RNAGym collection of RNA variant scans (doi:10.1038/s41586-018-0170-7).

B1: tRNA (parent)
chain: GUUCCGUUGGCGUAAUGGUAACGCGUCUCCCUCCUAAGGAGAAGACUGCGGGUUCGAGUCCCGUACGGAACG

Variants of: B1
Experiment: yeast fitness, log relative to wild type (ln ratio); higher = fitter; tRNA-Arg(CCU), competitive growth, 37 C, 1 M NaCl
Procedure, shortened: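 A combinatorial tRNA-Arg(CCU) variant library was carried on a HIS3 centromeric plasmid in BY4742 lacking the chromosomal gene, from two independent transformations. Pools grew 4 generations in SC-HIS at 30 °C, then ~6.5 generations (~26.5 h) in SC-HIS 1M NaCl at 37 °C, with three outputs per input. Variants were counted by 125 bp paired-end Illumina sequencing. Fitness is ln of each genotype's generations (OD-scaled log2 output/input frequency, inverse-variance weighted across replicates) over the wild-type's.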

Variant | yeast fitness (ln)
U2C C27U A43C C66U A70U C71U | -0.343
G1A C27U | -0.105
U2G G6A C46U C66U A70G C71U | -0.35
G1A U2G G6A C27U A70U | -0.24
G1A U2G C27U C66U A69G A70G C71U | -0.416
G1A A43C C66A A69G A70U C71U | -0.257
G1A A43C A70U | -0.13
U2G G6A C66A A69G A70U C71U | -0.31
G1A U2C C66A A70U C71U | -0.0883
U2C G6A A43C C66U | -0.121
G6U C46U A70U C71U | -0.189
U2C G6U A43C C66U A69G A70U | -0.231
U2C G6U A43C C66U A69G A70G | -0.31
G1A U2C G6U C27U C46U | -0.0885
U2C G6U C27U A43C C66A A70G C71U | -0.0868
U2G C27U A43C C46U C66U | -0.146
G6A A43C C46U A70U | -0.117
U2G G6U C27U C66U A70G | -0.207
U2C G6A C27U C66U A70G C71U | -0.0401
U2C G6U C66A A70U C71U | -0.105
C27U C46U C66A A70G | -0.0605
G1A U2G G6A C27U A43C A69G A70U C71U | -0.484
G1A G6U C27U C71U | -0.251
U2G A70G C71U | -0.268

Variant | yeast fitness (ln)
G1A U2G G6A C27U A43C A70U | -0.26
U2C G6A A43C C66U A70U | -0.06
G1A U2C A43C A69G A70G | -0.151
G1A G6U C27U A69G A70U | -0.29
G6U C46U | -0.0183
U2C C27U A69G A70U C71U | -0.278
A43C C66U A69G | -0.174
G6U C66U A70U C71U | -0.315
G6U C27U A43C C46U A70G | -0.248
G1A G6U C27U C46U A70G C71U | -0.262
G1A U2C G6U A70G | -0.113
U2C C46U C66A A70U | 0.075
U2C C46U C66A A70G | -0.0556
G1A U2G G6U C27U C46U A70U | -0.217
G6U C27U A43C C46U C66A A70U C71U | -0.357
G1A G6A C27U A43C | -0.204
G1A C27U A69G A70G | -0.215
G6A C27U A43C C46U C66U A69G A70U C71U | -0.447
G1A G6A A43C A69G A70U | -0.224
U2C G6U A43C A70U C71U | -0.198
G1A G6U A43C C46U C66U C71U | -0.275
G1A U2G G6U A43C C66A C71U | -0.265
G1A U2G G6A C46U C66U A70G C71U | -0.517
G1A U2C G6U C46U A69G A70U C71U | -0.249

Variant | yeast fitness (ln)
U2G G6A C27U C66A C71U | -0.216
C46U C66U A69G A70G C71U | -0.084
G1A C27U A69G | -0.295
G1A A43C C66U A69G A70G C71U | -0.293
U2C G6U C27U C46U C66U A70G | -0.0763
G6A C46U C66U A69G A70G | -0.0235
G1A U2C G6U C27U C46U A70G C71U | -0.203
U2G A43C A70U | -0.00614
G1A U2C G6U C46U C66U A69G A70G C71U | -0.0644
G6A C27U C46U C66U A69G A70U C71U | -0.302
U2G C27U C66A A69G A70U C71U | -0.431
G1A U2C C46U C66U A69G A70G C71U | -0.0168
G1A U2C G6A A43C C46U A70U | -0.034
U2C G6U C27U A43C C46U C66U A69G A70G C71U | -0.275
G1A C46U C66A A69G A70G C71U | -0.178
U2G G6A A43C A69G C71U | -0.364
G6A C27U A43C C46U A69G A70G | -0.237
G1A U2G G6A C27U C66U A69G A70U C71U | -0.479
G1A G6A A43C C66U A70G C71U | -0.377
G1A U2G G6A C27U C46U A69G A70U | -0.233
U2C G6U A43C C66A A70U C71U | -0.272
C27U A43C C46U C66U A69G A70G C71U | -0.18
G1A U2C G6A A43C A70G C71U | -0.13
G1A U2G G6A A43C C46U C66U A70U C71U | -0.086

Variant | yeast fitness (ln)
U2G G6A C27U C71U | -0.156
G1A U2C G6U A43C C46U C66A A70G | -0.000562
U2C G6A A69G C71U | -0.176
G1A U2C C27U C66U A69G A70G | -0.313
G1A G6U C27U A43C C66U A69G A70G C71U | -0.497
U2G G6A C27U C46U C66A A69G A70U | -0.134
C27U C46U A70U C71U | -0.205
G1A U2G G6A C27U A69G A70G C71U | -0.443
G1A U2G G6U A43C C46U C66A A69G A70G C71U | -0.378
U2G G6A C27U A43C A69G C71U | -0.391
U2C G6A C66U A69G C71U | -0.225
G1A U2C G6A C27U A43C C46U C66U A69G A70G | -0.0972
G6U C27U A43C C66A A69G A70G | -0.453
G6A C46U | -0.0181
U2C G6U A43C C66A C71U | -0.0984
G1A U2G G6U C46U A69G A70G | -0.247
G1A G6U C27U A43C C46U C66A A70U | -0.359
U2C A43C C46U | 0.00393
C66U C71U | -0.173
U2G G6A C27U C66U A69G A70G C71U | -0.272
G1A U2C C66U A70G | -0.297
G1A U2G C27U C66A C71U | -0.147
U2G A43C C46U A69G C71U | -0.107
U2C C27U C46U C66A A69G A70U | -0.114

Variant | yeast fitness (ln)
C27U C46U C71U | -0.028
G1A U2G C27U C66U A69G A70G | -0.26
U2G G6A C27U A43C A70G | -0.186
G1A U2C G6A C66U A70G C71U | -0.0113
C27U C46U | -0.0139
U2G A70U | -0.00577
U2C C27U A43C A70G C71U | -0.0236
G1A U2G G6U A43C C46U C66U A69G C71U | -0.393
U2G G6U A43C C66A A70G | -0.137
U2G C27U C46U A69G A70U C71U | -0.563
G6A C66A | -0.163
G1A U2C G6U C27U A70G | -0.186
U2G G6U C27U A43C C46U C66A A69G C71U | -0.352
G1A C46U C66U A69G A70U C71U | -0.353
U2C G6A C27U C66A A70U | -0.0448
G1A U2C G6A C27U C46U C66U A69G A70G C71U | -0.0405
G6U A43C A69G A70G C71U | -0.327
U2G G6A C27U C46U C66A A70U C71U | -0.167
G1A C27U A43C C66U A69G A70U | -0.325
U2G G6A C27U A43C C66U A69G A70G C71U | -0.386
G1A G6U C27U A43C C46U A70U | -0.346
C27U A43C C66U A70U | -0.147
G1A U2C G6U C46U C66A A69G A70G C71U | -0.0207
G1A U2G G6A C27U A43C C46U C66U A69G A70U | -0.436

Variant | yeast fitness (ln)
G1A C66U A70U C71U | -0.212
U2G G6U C46U A69G A70U C71U | -0.311
G6U C46U C66U | -0.0169
G1A U2G A43C C46U C71U | -0.115
G6U C27U C46U C66U A69G C71U | -0.543
G1A U2G G6U C46U C66U A69G A70U C71U | -0.441
G1A C27U A43C C66U A70G | -0.333
G1A C27U A43C C46U C66U A69G A70G | -0.188
G1A C46U | -0.0224
C27U C46U C66U A70G | -0.315
G1A C27U A43C C46U C66A C71U | -0.231
U2G G6U A69G A70G C71U | -0.235
G1A U2G A69G A70U | -0.232
G1A U2C G6A C27U | -0.0466
U2C G6U A43C C46U C66A A69G A70G | -0.0147
U2C C46U C66U A70G | 0.0022
C46U C66A A69G A70G | -0.0653
G1A U2G A43C C66U A70G | -0.214
G1A U2C C27U C46U C66U A70G C71U | -0.0522
G1A U2G G6U A43C C71U | -0.307
C66U A69G A70U C71U | -0.339
G1A U2C G6U C27U A43C C66A A69G A70G C71U | -0.272
U2C G6U A43C A69G A70U C71U | -0.4
G6A C27U A43C C46U C66U A69G | -0.188

Variant | yeast fitness (ln)
G6U C27U C46U A69G A70G | -0.192
G1A U2C C27U A43C C46U C66A A70U C71U | -0.27
G1A U2C G6U C46U C66U A70U | -0.0663
G1A U2G G6A C27U A43C C46U A70G C71U | -0.405
G1A U2G C27U A43C | -0.182
G6U C27U A43C C46U C66A A69G A70G C71U | -0.312
U2C G6U C27U A43C A70G C71U | -0.324
G1A U2C C27U A43C C71U | -0.0487
G6A C46U C66A A70G C71U | -0.169
U2C C27U A69G | -0.23
U2C G6A C27U C46U A69G A70G C71U | -0.331
U2C G6A C66U A70G | -0.00663
G6A C66A C71U | -0.0747
G1A U2C G6U C27U C46U C66U A70U | -0.128
C27U A43C C46U C66U A70U C71U | -0.333
G1A U2G C27U C66U A70U | -0.174
G1A U2G G6U C27U C46U C66U A69G A70U | -0.339
G1A G6U C66U A69G A70G C71U | -0.273
G1A U2G G6U A43C C46U | -0.117
U2C G6U C66U | -0.0417
G1A U2G G6A C27U A43C C46U C66A A69G C71U | -0.275
G1A U2C G6U C27U A43C A70U C71U | -0.294
U2G C27U C46U A70G C71U | -0.216
